# Results: ChEMBL document CHEMBL1649278, “Characterization of a new metallo-beta-lactamase gene, bla(NDM-1), and a novel erythromycin esterase gene carried on a unique genetic structure in Klebsiella pneumoniae sequence type 14 from India” (2009)
# B1: Metallo-beta-lactamase type 2 (Klebsiella pneumoniae), C7C422 (protein)
# chain: MELPNIMHPVAKLSTALAAALMLSGCMPGEIRPTIGQQMETGDQRFGDLVFRQLAPNVWQHTSYLDMPGFGAVASNGLIVRDGGRVLVVDTAWTDDQTAQILNWIKQEINLPVALAVVTHAHQDKMGGMDALHAAGIATYANALSNQLAPQEGMVAAQHSLTFAANGWVEPATAPNFGPLKVFYPGPGHTSDNITVGIDGTDIAFGGCLIKDSKAKSLGNLGDADTEHYAASARAFGAAFPKASMIVMSHSAPDSRAAITHTARMADKLR
# How the values were obtained:
# [1] = tested on: Escherichia coli; assay: Antibacterial activity against Escherichia coli J53 harboring beta-lactamase NDM-1 by Etest method; type: functional
# Outline: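 Transconjugant of E. coli J53 recipient, mated with donor on blood agar without selection for 18 h. Selected on MacConkey agar with sodium azide (100 μg/ml) plus ceftazidime (8 μg/ml). Transfer confirmed by indole test and PCR for the MBL gene. Susceptibility read by Etest.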
# [2] = tested on: Escherichia coli; assay: Antibacterial activity against Escherichia coli TOP10 harboring beta-lactamase NDM-1 by Etest method; type: functional
# Outline: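 Fragments from BamHI, EcoRI or HindIII digests of K. pneumoniae 05-506 DNA were cloned into vector pK18 and electroporated into E. coli TOP10. Transformants were selected on LB agar with X-gal (30 μg/ml), ceftazidime (6 μg/ml) and kanamycin (25 μg/ml). Susceptibility read by Etest.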
# [3] = tested on: Escherichia coli; assay: Antibacterial activity against Escherichia coli J53 by Etest method; type: functional
# [4] = tested on: Escherichia coli; assay: Antibacterial activity against Escherichia coli NF-NDM-1 by Etest method; type: functional
# [5] = tested on: Klebsiella pneumoniae; assay: Antibacterial activity against Klebsiella pneumoniae 05-560 by Etest method; type: functional
# [6] = tested on: Escherichia coli; assay: Antibacterial activity against Escherichia coli TOP10 by Etest method; type: functional
# [7] = tested on: Klebsiella pneumoniae; assay: Activity of Klebsiella pneumoniae 05-560 beta-lactamase IMP1 by spectrophotometry
# [8] = tested on: Klebsiella pneumoniae; assay: Ratio of Kcat to Km for Klebsiella pneumoniae 05-560 beta-lactamase IMP1
# [9] = tested on: CC(C)(O/N=C(\C(=O)N[C@@H]1C(=O)N2C(C(=O)[O-])=C(C[n+]3ccccc3)CS[C@H]12)c1csc(N)n1)C(=O)O; assay: (§1) Ratio of Kcat to Km for Klebsiella pneumoniae 05-560 beta-lactamase VIM2
# [10] = tested on: CCN1CCN(C(=O)N[C@@H](C(=O)N[C@@H]2C(=O)N3[C@@H]2SC(C)(C)[C@@H]3C(=O)O)c2ccccc2)C(=O)C1=O; assay: as §1
# [11] = tested on: CC1(C)S[C@@H]2[C@H](NC(=O)Cc3ccccc3)C(=O)N2[C@H]1C(=O)O; assay: as §1
# [12] = tested on: CO/N=C(\C(=O)N[C@@H]1C(=O)N2C(C(=O)O)=C(COC(C)=O)CS[C@H]12)c1csc(N)n1; assay: as §1
# [13] = tested on: CC(=O)OCC1=C(C(=O)O)N2C(=O)[C@@H](NC(=O)Cc3cccs3)[C@H]2SC1; assay: as §1
# [14] = tested on: CC(C)(O/N=C(\C(=O)N[C@@H]1C(=O)N2C(C(=O)[O-])=C(C[n+]3ccccc3)CS[C@H]12)c1csc(N)n1)C(=O)O; assay: (§2) Activity of Klebsiella pneumoniae 05-560 beta-lactamase VIM2 by spectrophotometry
# [15] = tested on: CCN1CCN(C(=O)N[C@@H](C(=O)N[C@@H]2C(=O)N3[C@@H]2SC(C)(C)[C@@H]3C(=O)O)c2ccccc2)C(=O)C1=O; assay: as §2
# [16] = tested on: CC1(C)S[C@@H]2[C@H](NC(=O)Cc3ccccc3)C(=O)N2[C@H]1C(=O)O; assay: as §2
# [17] = tested on: CO/N=C(\C(=O)N[C@@H]1C(=O)N2C(C(=O)O)=C(COC(C)=O)CS[C@H]12)c1csc(N)n1; assay: as §2
# [18] = tested on: CC(=O)OCC1=C(C(=O)O)N2C(=O)[C@@H](NC(=O)Cc3cccs3)[C@H]2SC1; assay: as §2
# [19] = tested on: CO[C@@]1(NC(=O)Cc2cccs2)C(=O)N2C(C(=O)O)=C(COC(N)=O)CS[C@@H]21; assay: as §2
# [20] = substrate: CC(C)(O/N=C(\C(=O)N[C@@H]1C(=O)N2C(C(=O)[O-])=C(C[n+]3ccccc3)CS[C@H]12)c1csc(N)n1)C(=O)O; assay: (§3) Activity of Klebsiella pneumoniae 05-560 beta-lactamase NDM-1 by spectrophotometry
# Outline: (§4)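 NDM-1 was expressed as a His-trx fusion. The cleared lysate (12,000 rpm, 30 min, 4°C) was bound to Ni-NTA agarose and eluted with 300 mM imidazole. The tag was cut off with TEV protease, and the protein was finished by GS320 gel filtration.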
# [21] = substrate: CO/N=C(\C(=O)N[C@@H]1C(=O)N2C(C(=O)O)=C(COC(C)=O)CS[C@H]12)c1csc(N)n1; assay: as §3; outline: as §4
# [22] = substrate: CO[C@@]1(NC(=O)Cc2cccs2)C(=O)N2C(C(=O)O)=C(COC(N)=O)CS[C@@H]21; assay: as §3; outline: as §4
# [23] = substrate: CC1(C)S[C@@H]2[C@H](NC(=O)Cc3ccccc3)C(=O)N2[C@H]1C(=O)O; assay: as §3; outline: as §4
# [24] = substrate: C[C@@H](O)[C@H]1C(=O)N2C(C(=O)O)=C(SCCNC=N)C[C@H]12; assay: as §3; outline: as §4
# [25] = substrate: CC1(C)S[C@@H]2[C@H](NC(=O)[C@H](N)c3ccccc3)C(=O)N2[C@H]1C(=O)O; assay: as §3; outline: as §4
# [26] = substrate: CO/N=C(\C(=O)N[C@@H]1C(=O)N2C(C(=O)[O-])=C(C[N+]3(C)CCCC3)CS[C@H]12)c1csc(N)n1; assay: as §3; outline: as §4
# [27] = substrate: CCN1CCN(C(=O)N[C@@H](C(=O)N[C@@H]2C(=O)N3[C@@H]2SC(C)(C)[C@@H]3C(=O)O)c2ccccc2)C(=O)C1=O; assay: as §3; outline: as §4
# [28] = substrate: CC(=O)OCC1=C(C(=O)O)N2C(=O)[C@@H](NC(=O)Cc3cccs3)[C@H]2SC1; assay: as §3; outline: as §4
# [29] = substrate: CC(C)(O/N=C(\C(=O)N[C@@H]1C(=O)N2C(C(=O)[O-])=C(C[n+]3ccccc3)CS[C@H]12)c1csc(N)n1)C(=O)O; assay: (§5) Ratio of Kcat to Km for Klebsiella pneumoniae 05-560 beta-lactamase NDM-1; outline: as §4
# [30] = substrate: CO/N=C(\C(=O)N[C@@H]1C(=O)N2C(C(=O)O)=C(COC(C)=O)CS[C@H]12)c1csc(N)n1; assay: as §5; outline: as §4
# [31] = substrate: CO[C@@]1(NC(=O)Cc2cccs2)C(=O)N2C(C(=O)O)=C(COC(N)=O)CS[C@@H]21; assay: as §5; outline: as §4
# [32] = substrate: CC1(C)S[C@@H]2[C@H](NC(=O)Cc3ccccc3)C(=O)N2[C@H]1C(=O)O; assay: as §5; outline: as §4
# [33] = substrate: C[C@@H](O)[C@H]1C(=O)N2C(C(=O)O)=C(SCCNC=N)C[C@H]12; assay: as §5; outline: as §4
# [34] = substrate: CC1(C)S[C@@H]2[C@H](NC(=O)[C@H](N)c3ccccc3)C(=O)N2[C@H]1C(=O)O; assay: as §5; outline: as §4
# [35] = substrate: CO/N=C(\C(=O)N[C@@H]1C(=O)N2C(C(=O)[O-])=C(C[N+]3(C)CCCC3)CS[C@H]12)c1csc(N)n1; assay: as §5; outline: as §4
# [36] = substrate: CCN1CCN(C(=O)N[C@@H](C(=O)N[C@@H]2C(=O)N3[C@@H]2SC(C)(C)[C@@H]3C(=O)O)c2ccccc2)C(=O)C1=O; assay: as §5; outline: as §4
# [37] = substrate: CC(=O)OCC1=C(C(=O)O)N2C(=O)[C@@H](NC(=O)Cc3cccs3)[C@H]2SC1; assay: as §5; outline: as §4
molecule,measurement,setting,value
COLISTIN,MIC,[1],0.25 µg/mL
same,MIC,[2],0.38 µg/mL
same,MIC,[3],0.25 µg/mL
same,MIC,[4],0.25 µg/mL
same,MIC,[5],0.75 µg/mL
same,MIC,[6],0.38 µg/mL
CC(C)(O/N=C(\C(=O)N[C@@H]1C(=O)N2C(C(=O)[O-])=C(C[n+]3ccccc3)CS[C@H]12)c1csc(N)n1)C(=O)O [CEFTAZIDIME],Km,[7],44 µM
same,kcat,[7],8 s⁻¹
same,MIC,[1],> 256 µg/mL
same,MIC,[2],> 256 µg/mL
same,kcat/Km,[8],180000 M⁻¹ s⁻¹
same,MIC,[3],0.125 µg/mL
same,MIC,[4],> 256 µg/mL
same,MIC,[5],> 256 µg/mL
same,MIC,[6],1 µg/mL
C[C@@H](O)[C@H]1C(=O)N2C(C(=O)O)=C(SCCNC=N)C[C@H]12 [IMIPENEM ANHYDROUS],Km,[7],39 µM
same,kcat,[7],46 s⁻¹
same,MIC,[1],16 µg/mL
same,MIC,[2],12 µg/mL
same,kcat/Km,[8],1.2e+06 M⁻¹ s⁻¹
same,MIC,[4],> 32 µg/mL
same,MIC,[5],> 256 µg/mL
same,MIC,[6],0.094 µg/mL
O=C(O)c1cn(C2CC2)c2cc(N3CCNCC3)c(F)cc2c1=O [CIPROFLOXACIN],MIC,[1],0.047 µg/mL
same,MIC,[3],0.032 µg/mL
same,MIC,[5],> 256 µg/mL
CO/N=C(\C(=O)N[C@@H]1C(=O)N2C(C(=O)O)=C(COC(C)=O)CS[C@H]12)c1csc(N)n1 [CEFOTAXIME],Km,[7],4 µM
same,kcat,[7],1.3 s⁻¹
same,MIC,[1],> 256 µg/mL
same,MIC,[2],> 256 µg/mL
same,kcat/Km,[8],350000 M⁻¹ s⁻¹
same,MIC,[3],0.064 µg/mL
same,MIC,[4],> 256 µg/mL
same,MIC,[5],> 256 µg/mL
same,MIC,[6],0.125 µg/mL
C[C@H]1[C@H](NC(=O)/C(=N\OC(C)(C)C(=O)O)c2csc(N)n2)C(=O)N1S(=O)(=O)O [AZTREONAM],Km,[7],> 1000 µM
same,kcat,[7],> 0.01 s⁻¹
same,MIC,[1],24 µg/mL
same,MIC,[2],0.25 µg/mL
same,kcat/Km,[8],< 100 M⁻¹ s⁻¹
same,MIC,[4],24 µg/mL
same,MIC,[5],> 256 µg/mL
Metallo-beta-lactamase VIM-2 (Klebsiella pneumoniae) (from UniProt Q3Y6Q3),kcat/Km,[9],900000 M⁻¹ s⁻¹
same,kcat/Km,[10],450000 M⁻¹ s⁻¹
same,kcat/Km,[11],1.14e+06 M⁻¹ s⁻¹
same,kcat/Km,[12],860000 M⁻¹ s⁻¹
same,kcat/Km,[13],1.28e+06 M⁻¹ s⁻¹
same,Km,[14],98 µM
same,kcat,[14],89 s⁻¹
same,Km,[15],72 µM
same,kcat,[15],33 s⁻¹
same,Km,[16],49 µM
same,kcat,[16],56 s⁻¹
same,Km,[17],32 µM
same,Km,[18],44 µM
same,kcat,[18],57 s⁻¹
same,Km,[19],24 µM
same,kcat,[19],3 s⁻¹
CO[C@@]1(NC(=O)Cc2cccs2)C(=O)N2C(C(=O)O)=C(COC(N)=O)CS[C@@H]21 [CEFOXITIN],MIC,[1],> 256 µg/mL
same,MIC,[2],> 256 µg/mL
same,kcat/Km,[8],2e+06 M⁻¹ s⁻¹
same,MIC,[3],2 µg/mL
same,MIC,[4],> 256 µg/mL
same,MIC,[5],> 256 µg/mL
same,MIC,[6],4 µg/mL
B1,Km,[20],181 µM
same,kcat,[20],5 s⁻¹
same,Km,[21],10 µM
same,kcat,[21],6 s⁻¹
same,kcat,[22],1 s⁻¹
same,Km,[23],16 µM
same,kcat,[23],11 s⁻¹
same,Km,[24],94 µM
same,kcat,[24],20 s⁻¹
same,Km,[25],22 µM
same,kcat,[25],15 s⁻¹
same,Km,[26],77 µM
same,kcat,[26],13 s⁻¹
same,kcat,[27],14 s⁻¹
same,Km,[28],10 µM
same,kcat,[28],4 s⁻¹
same,kcat/Km,[29],30000 M⁻¹ s⁻¹
same,kcat/Km,[30],580000 M⁻¹ s⁻¹
same,kcat/Km,[31],20000 M⁻¹ s⁻¹
same,kcat/Km,[32],680000 M⁻¹ s⁻¹
same,kcat/Km,[33],210000 M⁻¹ s⁻¹
same,kcat/Km,[34],660000 M⁻¹ s⁻¹
same,kcat/Km,[35],170000 M⁻¹ s⁻¹
same,kcat/Km,[36],1.17e+06 M⁻¹ s⁻¹
same,kcat/Km,[37],400000 M⁻¹ s⁻¹
